Measured values taken from ChEMBL document CHEMBL2177091, “Spirocyclic sulfamides as β-secretase 1 (BACE-1) inhibitors for the treatment of Alzheimer's disease: utilization of structure based drug design, WaterMap, and CNS penetration studies to identify centrally efficacious inhibitors” (J Med Chem, 2012).

Assays:
in vitro = details: human, liver microsomes
[1] = Ratio of free drug concentration in brain to free drug concentration in plasma in FVB/N mouse at 10 mg/kg, sc after 60 mins; type: ADME, organism-based; set-up: dose 10 mg/kg, route subcutaneous; details: brain and plasma (free concentrations), read-out: K(p,uu,brain)
Summary of the method: (§1)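 Mice dosed 10 mg/kg subcutaneously; plasma and brain exposures taken at 60 min. Unbound fractions determined by equilibrium dialysis.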

Plasma = experiment: Fraction unbound in FVB/N mouse plasma at 1 uM after 6 hrs by equilibrium dialysis; type: ADME, cell-free
[2] = Ratio of drug uptake in brain to plasma in FVB/N mouse at 10 mg/kg, sc after 60 mins; type: ADME, organism-based; set-up: dose 10 mg/kg, route subcutaneous; details: brain and plasma, read-out: BPR
Summary of the method: as §1

[3] = Intrinsic clearance in rat liver microsomes; type: ADME, Microsome; details: read-out: CLH

## C[C@H]1C[C@]2(CCN1Cc1ccc(O)c(Cl)c1)CN(C)S(=O)(=O)N2c1cccc(F)c1
In vitro
  CLint scaled: 173 mL/min/kg

## CCOc1cc(CN2CC[C@@]3(C[C@@H]2C)CN(C)S(=O)(=O)N3c2cccc(F)c2)ccc1O
In vitro
  CLint scaled: 79.9 mL/min/kg

## CC(C)Oc1cc(CN2CC[C@@]3(C[C@@H]2C)CN(C)S(=O)(=O)N3c2cccc(F)c2)ccc1O
[1]
  Kp uu at 1 h: 0.27
Plasma
  Cp(f): 0.17
[2]
  Kp at 1 h: 0.35
[3]
  CLint scaled: 59.7 mL/min/kg
In vitro
  CLint scaled: 15.4 mL/min/kg

## CC(C)Oc1cccc(CN2CC[C@@]3(C[C@@H]2C)CN(C)S(=O)(=O)N3c2cccc(F)c2)c1
[1]
  Kp uu at 1 h: 0.65
Plasma
  Cp(f): 0.036
[2]
  Kp at 1 h: 0.97
[3]
  CLint scaled: > 65.5 mL/min/kg
In vitro
  CLint scaled: > 19 mL/min/kg

## CC(=O)Nc1ccc(CN2CC[C@@]3(C[C@@H]2C)CN(C)S(=O)(=O)N3c2cccc(F)c2)cc1
In vitro
  CLint scaled: > 300 mL/min/kg

## C[C@H]1C[C@]2(CCN1Cc1ccc3[nH]ccc3c1)CN(C)S(=O)(=O)N2c1cccc(F)c1
In vitro
  CLint scaled: 175 mL/min/kg

## CCc1n[nH]c2ccc(CN3CC[C@@]4(C[C@@H]3C)CN(C)S(=O)(=O)N4c3cccc(F)c3)cc12
In vitro
  CLint scaled: 74.2 mL/min/kg

## C[C@H]1C[C@]2(CCN1Cc1ccc(O)cc1)CN(C)S(=O)(=O)N2c1cccc(F)c1
In vitro
  CLint scaled: 152 mL/min/kg

## CC(C)Oc1cccc(CN2CC[C@]3(CNS(=O)(=O)N3c3cccc(F)c3)C[C@@H]2C)c1
[1]
  Kp uu at 1 h: 0.22
Plasma
  Cp(f): 0.041
[2]
  Kp at 1 h: 0.67
[3]
  CLint scaled: > 65.5 mL/min/kg
In vitro
  CLint scaled: > 19 mL/min/kg
